# STAT3 activator: IL-6 driven STAT3 reporter potentiators, primary screen, U3A cells, luciferase, luminescence, MLSCN library; IL-6 STAT3-luciferase reporter; 100% = signal with IL-6 EC80 alone; activation (% of control), % at 5.6 µM; actives 0.91% (n = 190,000); AID 871, 2007;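 active = activation above the screen-wide mean of compound activation plus 3 SD, cut at about 130% in these data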
#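 Material: STAT1-lacking human U3A cells, STAT3 luciferase reporter | Benchmarks: IL-6-only wells as 100% reference | Probe or stimulus: IL-6 (33 ng/mL) | Timing: Compound 1 h, then IL-6 6 h at 37 °C | Detection: Luminescence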
# STAT3 blocker: IL-6 driven STAT3 reporter inhibitors, primary screen, U3A cells, luciferase, luminescence, MLSCN library; IL-6 STAT3-luciferase reporter; host cell line lacks STAT1; inhibition, % at 5.5 µM; actives 0.89% (n = 190,000);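 active = inhibition above the mean inhibition across all screened compounds plus 3 SD, cut at about 44% in these data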
# PERK inhibitor: block of dimerizer-induced PERK translation repression, primary screen, PERK inhibitor project, CHO PERK-DD cells, SEAP luminescence, HTS; CHO PERK-DD fusion, SEAP luminescence translation reporter; AID 1416, 2008; inhibition, % at 5.6 µM; Eukaryotic translation initiation factor 2-alpha kinase 3 (Homo sapiens), Q9NZJ5; actives 0.17% (n = 220,000);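 active = inhibition above the mean inhibition of all tested compounds plus 3 SD, set separately per screening campaign, cut at about 2.9% in these data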;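 also: PERK kinase domain activated by AP20187 dimerizer at 100 nM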
# Target sequence (Q9NZJ5 whole entry, looked up, the tested form may be a part): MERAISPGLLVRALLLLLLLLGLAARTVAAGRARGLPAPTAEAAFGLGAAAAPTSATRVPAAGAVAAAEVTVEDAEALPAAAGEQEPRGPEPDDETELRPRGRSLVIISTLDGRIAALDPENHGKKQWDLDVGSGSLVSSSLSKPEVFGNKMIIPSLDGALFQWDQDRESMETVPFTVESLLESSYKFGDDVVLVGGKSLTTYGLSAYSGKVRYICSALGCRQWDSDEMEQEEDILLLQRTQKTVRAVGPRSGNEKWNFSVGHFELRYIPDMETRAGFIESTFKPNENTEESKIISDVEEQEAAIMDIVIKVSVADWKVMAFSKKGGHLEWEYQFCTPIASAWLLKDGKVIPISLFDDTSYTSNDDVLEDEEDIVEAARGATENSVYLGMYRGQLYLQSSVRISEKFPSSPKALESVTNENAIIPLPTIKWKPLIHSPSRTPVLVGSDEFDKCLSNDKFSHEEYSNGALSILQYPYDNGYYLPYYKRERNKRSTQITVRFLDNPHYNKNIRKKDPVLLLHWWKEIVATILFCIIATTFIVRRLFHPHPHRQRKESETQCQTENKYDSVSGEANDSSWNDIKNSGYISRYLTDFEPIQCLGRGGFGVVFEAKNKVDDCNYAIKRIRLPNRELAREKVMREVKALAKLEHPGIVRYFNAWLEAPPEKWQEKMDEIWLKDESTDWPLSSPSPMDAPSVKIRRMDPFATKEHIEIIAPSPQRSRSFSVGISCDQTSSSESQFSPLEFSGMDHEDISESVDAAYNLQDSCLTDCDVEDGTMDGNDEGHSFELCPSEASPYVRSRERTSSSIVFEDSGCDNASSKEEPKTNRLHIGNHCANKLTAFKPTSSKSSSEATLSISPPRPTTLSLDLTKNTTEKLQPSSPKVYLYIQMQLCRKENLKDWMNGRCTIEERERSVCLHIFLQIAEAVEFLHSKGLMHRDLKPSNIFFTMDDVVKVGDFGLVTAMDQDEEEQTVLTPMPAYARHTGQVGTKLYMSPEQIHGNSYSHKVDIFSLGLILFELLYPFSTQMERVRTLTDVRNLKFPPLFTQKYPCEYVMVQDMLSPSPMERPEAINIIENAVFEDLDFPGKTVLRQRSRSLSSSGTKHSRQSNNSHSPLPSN
# STAT1 blocker: STAT1 signaling inhibitors, primary screen, cell-based, HTS, luciferase reporter; NIH 3T3 STAT1-luciferase reporter, IFN-gamma, luminescence; actives 0.35% (n = 200,000); inhibition, % at 5.5 µM; AID 920, 2007;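 active = inhibition above a set limit, the mean inhibition across all tested compounds plus 3 SD, cut at about 34% in these data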
# Hits are given with their value; i = inactive; nt = no result given. A selection: hits, their analogues and other compounds. The true share with any hit is near 1.8%.
SMILES,STAT3 activator,STAT3 blocker,PERK inhibitor,STAT1 blocker
Cc1ccc(C)c(-c2csc(NC(=O)c3cnccn3)n2)c1,i,i,i,i
Cc1ccc(-c2nc3cc(Cl)ccc3o2)cc1,134.6,i,i,i
O=C1CCCCC1Sc1nnc(-c2ccc3c(c2)OCO3)o1 (stereo not given),i,105,i,87
COc1cccc(-c2cc(=O)c3cc(NC(=O)c4ccccc4)ccc3[nH]2)c1,i,i,i,i
c1ccc(-c2csc(Nc3cccnc3)n2)cc1,149,i,i,i
c1ccc2nc(-c3nc4ccccc4[nH]3)ccc2c1,i,83,i,39
N#C/C(=C(/O)CSc1n[nH]c(N)n1)c1nc2ccccc2[nH]1,nt,nt,i,nt
CCOC(=O)Cn1c(C)c(C#N)c2ccccc21,i,i,i,i
Cn1nc(-c2ccc(Cl)cc2)nc2c(=O)n(C)c(=O)nc1-2,i,74,i,88
CC(=O)c1ccc(N/N=C2/CCCNC2=O)cc1,nt,nt,4.0,nt
COC(=O)c1c(C)nn(-c2ccc(F)c(Cl)c2)c1-c1cc(C)on1,nt,nt,i,nt
Cc1ccsc1/C=N/Nc1nc2ccccc2s1,144.3,i,i,i
Cc1ccc(N/C(N)=N/c2nc(CSc3nnc(C)s3)cc(=O)[nH]2)c(C)c1,135.3,i,i,i
COc1ccc(C(=O)Cc2ccccc2)cc1OC,i,i,4.8,i
COc1ccc(CCNC(=O)CO/N=C/c2cc3c(cc2Br)OCO3)cc1OC,i,i,i,i
O=C(CNC(=O)c1ccc(-c2ccccc2)cc1)OCc1c(Cl)cccc1Cl,i,i,i,i
Cc1cc(NC(=O)CSc2nc3ccsc3c(=O)n2CCCC(=O)NCCc2ccccc2)no1,i,i,i,i
C(=C\c1nnc2c3ccccc3ncn12)/c1ccccc1,145.0,i,i,i
O=C(/C=C\Nc1ccc2c(c1)OCO2)c1cccs1,i,89.9,i,64.6
C=CCn1cccc(C(=O)Nc2ccc(OCC)cc2)c1=O,i,i,i,i
CC(C)(C)c1ccc(C(=O)Nc2ccc(CC(=O)O)cc2)o1,i,83,i,54
O=C(NC1CC1)c1ccc(-c2nc3ccccc3s2)s1,i,106,i,75
COCCNC(=O)C(c1cccnc1)N(Cc1ccc(C)cc1)C(=O)Cn1nnc2ccccc21 (stereo not given),i,i,i,i
Cc1nc(C(C)N(C)Cc2nc(-c3ccc4c(c3)OCO4)no2)c(C)s1 (stereo not given),i,i,3.0,i
CCOC(=O)N/N=C/c1c(C)nn(-c2ccccc2Cl)c1Cl,i,i,i,i
SMILES,STAT3 activator,STAT3 blocker,PERK inhibitor,STAT1 blocker
COc1ccc(NC(=O)Cc2c(Sc3ccccc3)c3ccccc3n2C)cc1,i,i,i,i
CCN(CC)CCN1C(=O)C(=O)/C(=C(/O)c2c(C)[nH]c(C(=O)OC)c2C)C1c1cccnc1 (stereo not given),i,i,i,i
O=C(NC(=S)Nc1ccc(-c2ccc(CO)o2)cc1)c1cccs1,i,i,i,i
O=C(Nc1nc(-c2ccccc2)cs1)C1COc2ccccc2O1 (stereo not given),i,i,i,i
CSc1ccccc1NC(=O)Nc1ccc(Cl)cc1,i,i,i,i
COC(=O)C(NC(C)=O)(Nc1ccc(C)cn1)C(F)(F)F (stereo not given),nt,nt,3.4,nt
CCCn1cnc2c(=S)nc(N)[nH]c21,nt,nt,3.4,nt
S=C(Nc1ccc(Nc2ccccc2)cc1)Nc1ccccn1,i,i,i,i
Cn1cccc1/C=C1\CCc2ccccc2C1=O,i,89,i,58
Cc1ccc(-c2ccc(/C=N/NC(=O)c3ccccc3O)o2)cc1,nt,nt,3.1,nt
COc1ccc2c(c1)C1=NN(/C(C)=C\C(C)=O)C(c3ccccc3)C1CC2 (stereo not given),134,i,i,i
COc1ccc(C(=O)Nc2ccccc2C(=O)N/N=C/c2cccc3ccccc23)cc1,i,80,i,39
CCOC(=O)c1cc2c(s1)-c1ccccc1CC2,174,i,i,i
CCOCC(=O)Nc1cc(C(=O)Nc2ccc(F)cc2)ccc1Cl,i,i,i,i
c1ccc(Oc2ccc(-c3ccn[nH]3)cc2)cc1,nt,nt,i,nt
CCOC(=O)NC(Nc1ccc(C)cn1)(C(F)(F)F)C(F)(F)F,i,i,i,i
Cc1c(CN(C)C)c2c(n1Cc1ccccc1)C(=O)c1ccccc1-2,i,i,i,i
Cn1cc(/C=N/n2cnc3scc(-c4ccc(Cl)cc4)c3c2=O)c2ccccc21,134.8,i,i,i
Cc1cc(NC(=O)CSc2nc(-c3cccs3)cc(C(F)(F)F)n2)no1,i,i,i,i
O=C1CC(c2ccccc2)CC2=C1C=Nc1ccccc1N2 (stereo not given),i,i,i,i
CC(=O)c1cn(CC(=O)Nc2c(C)cccc2C)c2ccccc12,i,i,i,i
Cc1ccc(N/C=C/C(=O)c2cccs2)cc1,i,97.9,i,82.6
CC1(C)CC(=O)C2=C(C1)N(c1cccnc1)C(N)=C(C#N)C2c1cccs1 (stereo not given),i,i,i,i
CS(=O)(=O)N1N=C(c2cccs2)CC1c1ccccc1O (stereo not given),i,i,i,i
Cc1cc(OC(=O)c2ccccc2Cl)cc(=O)n1C,i,i,i,35
SMILES,STAT3 activator,STAT3 blocker,PERK inhibitor,STAT1 blocker
Cc1nn(-c2nc3ccccc3s2)c(N)c1Sc1ccc(F)cc1,158.0,i,i,i
Brc1ccc(-c2ncc3ccccn23)cc1,nt,nt,i,nt
Cc1ccc(N=C/C(C(=O)C(F)(F)F)=C(\O)c2cccs2)cc1,i,83.9,i,53.6
COC(=O)CCC(=O)Nc1sc(C)c(C)c1C(N)=O,i,i,i,i
O=C(Nc1ccccn1)C1COc2ccccc2O1 (stereo not given),i,i,i,i
CCOC(=O)c1cc2[nH]c3ccccc3c2[n+](-c2ccc([N+](=O)[O-])cc2)c1N,i,i,i,i
O=C(CSc1nc(C2CC2)nc2ccccc12)Nc1ccccc1N1CCOCC1,i,i,i,i
COc1ccc(CC2(CO)CCN(CC3=Cc4cc(Cl)ccc4OC3)CC2)cc1,i,i,i,i
COc1cc(OC)cc(-c2nc3cc(C)ccc3o2)c1,171.0,i,i,i
COc1cc(C(C#N)N2CCOCC2)ccc1O (stereo not given),i,i,3.5,i
Cc1ccc(/C=C/C(=O)OCC(=O)NCCN2C(=O)CSC2=O)o1,i,i,3.2,i
CC(=O)c1cn(CC(=O)Nc2ccc(C)cc2)c2ccccc12,i,57.1,i,i
C/C(=N\OCc1nc2ccccc2c(=O)n1/N=C/c1cc(C)cc([N+](=O)[O-])c1O)c1ccccc1,nt,nt,i,nt
COc1ccc(/C=C/C(=O)NCCSCc2ccco2)cc1,i,i,i,i
Cc1ccccc1N=Nc1c(C)[nH]n(-c2ccccc2)c1=O,i,i,i,i
O=c1[nH][nH]c(-c2ccccc2)c1C=Nc1cccc(Cl)c1,i,i,2.9,i
Cc1cc(Br)ccc1NC(=O)CN1C(=O)C2C3CC(c4ccccc4)C(C3)C2C1=O (stereo not given),i,i,i,i
C/C(=N\Nc1ccc(F)cc1F)c1ccc(N2CCOCC2)cc1,133.5,i,i,i
Cc1ccc(NC(=O)CCSc2nnc(C)s2)cc1,i,i,2.9,i
O=C1c2ccccc2-c2nnc(-c3ccc(O)cc3)cc21,i,72,i,48
Cn1c(=O)c(/C=C/c2ccccc2)nc2ccccc21,146,i,i,i

# Screens from PubChem BioAssay.
